# Experimental data from different studies.
# Each line is one published result; the experiments were not run side by side.
# Target: Serine/threonine-protein kinase 38 (STK38, Homo sapiens, UniProt Q15208)
SMILES,effect on,mode,technique,cell line,tested at,endpoint,result
NS(=O)(=O)c1cc(NC(=O)C2(c3ccccc3Cl)CC2)ccc1Oc1cccc(Cl)c1,cell-free assay,,competition with immobilised ligand,,1 µM,remaining binding,81%
CC1(C)NC(=O)c2[nH]c3c(Cl)c(Cl)ccc3c2C1C#N (stereo not drawn),thermal stability,,DSF,,10 µM,ΔTm,-0.1 °C
O=C(Nc1cnc(Oc2ccc(F)cc2)nc1)N1CCc2ncccc2[C@@H]1c1ccc(F)cc1,cell-free assay,,competition with immobilised ligand,,1 µM,remaining binding,91%
Cn1c2c(Cl)c(Cl)ccc2c2cc[nH]c(=O)c21,thermal stability,,DSF,,10 µM,ΔTm,0 °C
c1nc2c(Nc3ccc4c(c3)OCCO4)nc(Nc3ccc4c(c3)OCCO4)nc2[nH]1,enzyme activity,inhibitor,,,10 µM,activity vs control,73%
CCN1CCN(Cc2ccc(NC(=O)c3ccc(C)c(Oc4ccnc5[nH]ccc45)c3)cc2C(F)(F)F)CC1,target engagement in cells,inhibitor,chemoproteomics,A-375,5 µM,inhibition,-0.846%
Cn1c2c(Cl)c(Cl)ccc2c2cn[nH]c(=O)c21,thermal stability,,DSF,,10 µM,ΔTm,0 °C
C[S+]([O-])c1ccc(-c2nc(-c3ccncc3)c(-c3ccc(F)cc3)[nH]2)cc1 (stereo not drawn),cell-free assay,,,,0.5 µM,remaining signal,105%
CC(C)(O)[C@H]1CC[C@H](Nc2ccc3ncc(-c4cccc(C(F)(F)F)c4)n3n2)CC1,enzyme activity,inhibitor,,,1 µM,remaining activity,96.7%
CCC(=N\O)/C(C)=C/c1ccc(F)cc1,cell-free assay,,competition with immobilised ligand,,1 µM,remaining binding,94%
CCN1CCN(Cc2ccc(NC(=O)c3ccc(C)c(/C=C/c4cnc5[nH]ccc5c4OC)c3)cc2C(F)(F)F)CC1,target engagement in cells,inhibitor,chemoproteomics,A-375,0.5 µM,inhibition,-0.843%
Cc1c(NC(=O)c2cc(C(N)=O)nc3cc(F)ccc23)c(C(F)(F)F)nn1Cc1ccc(C#N)cc1,cell-free assay,,competition with immobilised ligand,,1 µM,remaining binding,94%
CN1CCC2(CC1)NC(=O)c1c(c3ccc(Cl)c(Cl)c3n1C)C2C#N (racemic),thermal stability,,DSF,,10 µM,ΔTm,0 °C
C[C@H](c1ccnc(Nc2nc3ccc(-c4cc(N(C)C)ncn4)cc3[nH]2)c1)N1CCN(C(=O)CC(F)(F)F)CC1,cell-free assay,,competition with immobilised ligand,,0.1 µM,remaining binding,100%
Cn1c2c(c3ccc(Cl)c(Cl)c31)C(C#N)C1(CCOCC1)NC2=O (stereo not drawn),thermal stability,,DSF,,10 µM,ΔTm,0 °C
Cc1nc(Cc2cccc(C(F)(F)F)c2)sc1-c1ccc(C(N)=O)nc1,cell-free assay,,competition with immobilised ligand,,1 µM,remaining binding,81%
O=C1NC(=O)c2cc(Nc3ccc(F)cc3)c(Nc3ccc(F)cc3)cc21,cell-free assay,,,,0.5 µM,remaining signal,85.5%
Cc1sc(C(=O)NC2COC2)cc1-n1cc(NC(=O)Nc2c(F)cccc2Cl)cn1,enzyme activity,inhibitor,,,10 µM,remaining activity,91.5%
